Data taken from ChEMBL document CHEMBL4229549, “Discovery and structural characterization of peficitinib (ASP015K) as a novel and potent JAK inhibitor” (Bioorg Med Chem, 2018).

What was measured:
[1] = target: Tyrosine-protein kinase JAK2 (Homo sapiens, UniProt O60674); assay: Inhibition of recombinant human N-terminal His-tagged JAK2 catalytic domain (826 to 1132 residues) expressed in baculovirus expression system using Biotin-Lyn-Substrate2 after 1 hr by ELISA
[2] = target: T1, Tyrosine-protein kinase JAK3 (Homo sapiens, UniProt P52333); assay: Inhibition of recombinant human N-terminal His-tagged JAK3 catalytic domain (795 to 1124 residues) expressed in baculovirus expression system using Biotin-Lyn-Substrate2 after 1 hr by ELISA
T1 sequence (P52333 whole entry): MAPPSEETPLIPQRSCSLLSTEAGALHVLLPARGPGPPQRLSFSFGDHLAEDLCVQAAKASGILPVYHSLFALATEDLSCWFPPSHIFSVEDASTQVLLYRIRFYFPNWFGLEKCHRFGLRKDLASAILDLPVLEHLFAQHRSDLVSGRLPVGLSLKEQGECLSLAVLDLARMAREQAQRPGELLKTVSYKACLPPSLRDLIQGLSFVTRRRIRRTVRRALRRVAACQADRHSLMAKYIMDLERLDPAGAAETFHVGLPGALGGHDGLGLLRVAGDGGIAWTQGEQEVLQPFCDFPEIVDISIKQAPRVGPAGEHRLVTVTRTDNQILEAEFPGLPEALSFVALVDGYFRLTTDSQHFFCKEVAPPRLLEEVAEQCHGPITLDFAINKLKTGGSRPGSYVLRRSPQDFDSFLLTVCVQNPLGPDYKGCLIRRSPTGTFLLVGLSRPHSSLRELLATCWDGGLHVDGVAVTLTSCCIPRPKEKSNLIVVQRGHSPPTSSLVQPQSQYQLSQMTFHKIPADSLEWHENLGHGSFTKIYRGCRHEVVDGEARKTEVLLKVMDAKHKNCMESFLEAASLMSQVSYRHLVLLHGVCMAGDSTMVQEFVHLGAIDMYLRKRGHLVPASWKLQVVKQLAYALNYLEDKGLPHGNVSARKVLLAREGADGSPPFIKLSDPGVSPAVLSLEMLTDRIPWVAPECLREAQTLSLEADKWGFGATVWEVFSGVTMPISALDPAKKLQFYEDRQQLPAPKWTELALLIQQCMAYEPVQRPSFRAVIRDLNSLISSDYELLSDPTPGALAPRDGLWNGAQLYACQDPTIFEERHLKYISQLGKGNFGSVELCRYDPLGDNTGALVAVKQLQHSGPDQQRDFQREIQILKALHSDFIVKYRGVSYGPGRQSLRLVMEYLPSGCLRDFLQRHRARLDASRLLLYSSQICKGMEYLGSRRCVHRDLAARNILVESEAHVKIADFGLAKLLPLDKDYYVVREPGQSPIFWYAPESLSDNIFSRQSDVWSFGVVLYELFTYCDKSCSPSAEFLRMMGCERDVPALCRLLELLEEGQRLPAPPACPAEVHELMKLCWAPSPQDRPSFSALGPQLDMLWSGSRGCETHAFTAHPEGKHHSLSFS
Procedure, shortened: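 Human JAK3 kinase domain with 250 nM biotinylated Lyn substrate peptide and 8 µM ATP (final). Reaction started with enzyme, run 1 h at room temperature on streptavidin plate. Phosphorylation read by anti-phosphotyrosine HRP ELISA. Run in duplicate.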

[3] = target: Tyrosine-protein kinase JAK1 (Homo sapiens, UniProt P23458); assay: Inhibition of recombinant human N-terminal GST-tagged JAK1 catalytic domain (850 to 1154 residues) expressed in baculovirus expression system using Biotin-Lyn-Substrate2 after 1 hr by ELISA
Sequence of Tyrosine-protein kinase JAK1 (P23458 whole entry, the tested form may be a part): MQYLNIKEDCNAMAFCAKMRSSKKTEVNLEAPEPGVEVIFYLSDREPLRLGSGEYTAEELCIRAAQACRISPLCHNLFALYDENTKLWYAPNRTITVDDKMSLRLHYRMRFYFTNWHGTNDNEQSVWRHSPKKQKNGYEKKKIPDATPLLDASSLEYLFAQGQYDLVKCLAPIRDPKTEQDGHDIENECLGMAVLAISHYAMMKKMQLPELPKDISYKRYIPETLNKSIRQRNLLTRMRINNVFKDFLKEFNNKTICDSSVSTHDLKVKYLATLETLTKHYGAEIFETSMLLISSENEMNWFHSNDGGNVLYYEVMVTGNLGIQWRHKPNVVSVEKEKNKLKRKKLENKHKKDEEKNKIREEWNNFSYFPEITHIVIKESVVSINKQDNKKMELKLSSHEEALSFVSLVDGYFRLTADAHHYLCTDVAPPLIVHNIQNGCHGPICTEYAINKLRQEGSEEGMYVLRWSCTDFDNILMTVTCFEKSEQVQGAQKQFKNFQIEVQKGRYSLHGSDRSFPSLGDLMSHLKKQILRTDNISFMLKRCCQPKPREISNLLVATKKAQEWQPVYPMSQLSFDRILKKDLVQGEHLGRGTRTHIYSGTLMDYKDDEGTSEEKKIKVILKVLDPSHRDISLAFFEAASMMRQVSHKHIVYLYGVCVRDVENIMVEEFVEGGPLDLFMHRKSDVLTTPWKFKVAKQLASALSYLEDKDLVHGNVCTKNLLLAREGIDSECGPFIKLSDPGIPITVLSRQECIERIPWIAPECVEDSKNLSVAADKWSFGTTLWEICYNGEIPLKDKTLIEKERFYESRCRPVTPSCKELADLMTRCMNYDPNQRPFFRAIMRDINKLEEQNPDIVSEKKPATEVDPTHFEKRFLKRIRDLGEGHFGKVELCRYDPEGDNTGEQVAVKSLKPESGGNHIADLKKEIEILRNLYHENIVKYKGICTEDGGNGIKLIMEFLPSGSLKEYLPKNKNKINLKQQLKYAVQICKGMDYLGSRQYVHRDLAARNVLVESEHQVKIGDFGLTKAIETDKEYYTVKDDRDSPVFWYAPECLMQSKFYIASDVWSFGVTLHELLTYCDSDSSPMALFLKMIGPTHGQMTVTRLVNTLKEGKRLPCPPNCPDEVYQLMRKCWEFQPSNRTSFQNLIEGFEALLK

[4] = Intrinsic clearance in Sprague-Dawley rat liver microsomes at 0.2 uM in presence of NADPH by LC-MS/MS analysis; assay type: ADME, microsome; settings: read-out: CLH
Procedure, shortened: (§1)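 Compound at 0.2 or 1.0 µM incubated with male SD rat liver microsomes (0.2 mg protein/mL) plus 1 mM NADPH and 0.1 mM EDTA in 100 mM phosphate buffer at 37°C. Percentage remaining was measured by LC/MS/MS. Run in duplicate.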

[5] = Total clearance in Sprague-Dawley rat at 1 mg/kg, iv administered as single dose by LC-MS/MS analysis; assay type: ADME, organism-based; settings: in vivo
Procedure, shortened: (§2)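 Male SD rats (Crl:CD(SD), 7 weeks old), food deprived before dosing; single intravenous dose of 1 mg/kg in 10 v/v% propylene glycol. Blood was sampled at multiple time points up to 24 h. Unchanged compound in plasma was measured by LC/MS/MS. Parameters were calculated from mean plasma concentrations (n=3) at each time point.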

[6] = Oral bioavailability in Sprague-Dawley rat at 1 mg/kg administered as single dose by LC-MS/MS analysis; assay type: ADME, organism-based; settings: in vivo
Procedure, shortened: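 Fasted male SD rats, 7 weeks old, given 1 mg/kg as a single dose, orally in 0.5 w/v% methylcellulose and intravenously in 10 v/v% propylene glycol. Plasma was sampled up to 24 h and unchanged compound measured by LC/MS/MS. Bioavailability was derived from mean concentrations (n=3 per time point).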

[7] = Volume of distribution at steady state in Sprague-Dawley rat at 1 mg/kg, iv administered as single dose by LC-MS/MS analysis; assay type: ADME, organism-based; settings: in vivo, read-out: Vdss; procedure, shortened: as §2
[8] = Inhibition of JAK1/JAK3 in Lewis rat splenocytes assessed as reduction in IL-2-induced T cell proliferation after 3 days by alamar blue assay; assay type: cell-based; settings: 72 h
[9] = Half life in Sprague-Dawley rat at 1 mg/kg, po administered as single dose by LC-MS/MS analysis; assay type: ADME, organism-based; settings: in vivo
Procedure, shortened: as §2, with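 “oral” for “intravenous”, “0.5 w/v% methylcellulose.” for “10 v/v% propylene glycol.”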

[10] = Cmax in Sprague-Dawley rat at 1 mg/kg, po administered as single dose by LC-MS/MS analysis; assay type: ADME, organism-based; set-up: dose 1 mg/kg, route oral; settings: in vivo
Procedure, shortened: as §2, with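 “oral” for “intravenous”, “0.5 w/v% methylcellulose.” for “10 v/v% propylene glycol.”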

[11] = AUC (0 to infinity) in Sprague-Dawley rat at 1 mg/kg, iv administered as single dose by LC-MS/MS analysis; assay type: ADME, organism-based; set-up: dose 1 mg/kg, time infinity, route intravenous; settings: in vivo; procedure, shortened: as §2
[12] = Half life in Sprague-Dawley rat at 1 mg/kg, iv administered as single dose by LC-MS/MS analysis; assay type: ADME, organism-based; settings: in vivo; procedure, shortened: as §2
[13] = Tmax in Sprague-Dawley rat at 1 mg/kg, po administered as single dose by LC-MS/MS analysis; assay type: ADME, organism-based; settings: in vivo
Procedure, shortened: as §2, with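 “oral” for “intravenous”, “0.5 w/v% methylcellulose.” for “10 v/v% propylene glycol.”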

[14] = AUC (0 to infinity) in Sprague-Dawley rat at 1 mg/kg, po administered as single dose by LC-MS/MS analysis; assay type: ADME, organism-based; set-up: dose 1 mg/kg, route oral, time infinity; settings: in vivo
Procedure, shortened: as §2, with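 “oral” for “intravenous”, “0.5 w/v% methylcellulose.” for “10 v/v% propylene glycol.”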

[15] = Inhibition of JAK1/JAK3 in rat splenocytes assessed as reduction in IL-2-induced T cell proliferation; assay type: cell-based
Procedure, shortened: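 Male Lewis rat splenocytes, 1.5×10^6 cells/mL in RPMI1640 with 10% FBS and 50 µM 2-mercaptoethanol, primed with concanavalin A 24 h at 37°C to induce IL-2 receptor. Then incubated with IL-2 plus compound at designated concentrations for 3 days. Proliferation read by alamarBlue after 6 h (ex 545/em 590 nm). Duplicate or triplicate wells, IC50 by linear or Sigmoid-Emax regression.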

[16] = Intrinsic clearance in rat liver microsomes; assay type: ADME, microsome; settings: read-out: CLH; procedure, shortened: as §1

Sequence of Tyrosine-protein kinase JAK2 (O60674 whole entry, the tested form may be a part): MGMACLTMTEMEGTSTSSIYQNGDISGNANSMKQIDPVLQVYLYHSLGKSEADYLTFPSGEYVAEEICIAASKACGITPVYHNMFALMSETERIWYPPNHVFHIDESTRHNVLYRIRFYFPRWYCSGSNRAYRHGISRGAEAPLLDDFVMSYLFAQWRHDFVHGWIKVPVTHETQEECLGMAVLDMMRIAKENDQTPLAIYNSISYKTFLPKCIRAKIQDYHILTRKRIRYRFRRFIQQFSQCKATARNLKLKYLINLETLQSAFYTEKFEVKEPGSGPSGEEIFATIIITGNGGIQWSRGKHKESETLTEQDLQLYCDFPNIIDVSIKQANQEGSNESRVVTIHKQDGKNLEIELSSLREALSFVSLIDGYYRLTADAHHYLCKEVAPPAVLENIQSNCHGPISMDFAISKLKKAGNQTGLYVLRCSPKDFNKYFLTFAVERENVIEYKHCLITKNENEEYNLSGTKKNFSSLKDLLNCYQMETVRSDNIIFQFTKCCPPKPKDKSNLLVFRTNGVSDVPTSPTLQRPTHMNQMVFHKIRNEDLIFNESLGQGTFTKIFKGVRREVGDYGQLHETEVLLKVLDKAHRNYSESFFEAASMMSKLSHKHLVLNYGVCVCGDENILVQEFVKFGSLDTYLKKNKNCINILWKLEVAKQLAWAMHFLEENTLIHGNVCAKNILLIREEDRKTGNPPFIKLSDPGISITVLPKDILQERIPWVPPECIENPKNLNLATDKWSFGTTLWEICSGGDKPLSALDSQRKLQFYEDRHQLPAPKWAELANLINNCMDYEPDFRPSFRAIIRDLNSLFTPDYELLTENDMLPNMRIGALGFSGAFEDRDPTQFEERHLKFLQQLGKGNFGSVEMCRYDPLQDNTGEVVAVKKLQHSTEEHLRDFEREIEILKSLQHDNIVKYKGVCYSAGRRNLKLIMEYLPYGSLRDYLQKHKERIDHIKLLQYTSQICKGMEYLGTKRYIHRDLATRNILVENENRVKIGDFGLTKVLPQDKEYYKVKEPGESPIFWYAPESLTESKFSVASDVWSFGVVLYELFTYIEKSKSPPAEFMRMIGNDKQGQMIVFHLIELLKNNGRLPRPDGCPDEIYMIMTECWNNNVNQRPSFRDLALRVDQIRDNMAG

Compound	IC50 [1] [µM]	IC50 [2] [µM]	IC50 [3] [µM]	CLint scaled at 0.2 µM [4] [L/h/kg]	also measured
COC12CC3CC(C1)C(Nc1c(C(N)=O)cnc4[nH]ccc14)C(C3)C2 (configuration not stated)	0.005	0.00063	0.0078	> 60	–
Br.NC(=O)c1cnc2[nH]ccc2c1NC1C2CC3CC1CC(O)(C3)C2 (configuration not stated)	–	–	–	7.44	clearance [5]: 1.74 L/h/kg; bioavailability [6]: 45.9%; Vd [7]: 1.83 L/kg; IC50 [8]: 0.01 µM; half-life [9]: 2.12 h; Cmax [10]: 0.126 µg/mL; AUC(0-inf) [11]: 0.575 µg·h/mL; half-life [12]: 4.72 h; Tmax [13]: 0.25 h; AUC(0-inf) [14]: 0.264 µg·h/mL
NC(=O)c1cnc2[nH]ccc2c1N[C@@H]1C[C@H]2CC[C@@H]1C2 (racemic)	0.015	0.0032	0.024	51.5	–
C[C@@H]1CCCC[C@@H]1Nc1c(C(N)=O)cnc2[nH]ccc12	–	–	–	–	IC50 [15]: 0.086 µM; CLint scaled [16]: > 60 L/h/kg
NC(=O)c1cnc2[nH]ccc2c1NC1C2CC3CC(C2)CC1C3 (configuration not stated)	0.011	0.0021	0.012	> 60	–
NC(=O)c1cnc2[nH]ccc2c1NC1C2CC3CC1CC(F)(C3)C2 (configuration not stated)	0.011	0.0021	0.019	> 60	–
NC(=O)c1cnc2[nH]ccc2c1NC12CC3CC(CC(C3)C1)C2	0.12	0.01	0.11	–	–
